Results: ChEMBL document CHEMBL1135582, “Synthesis and structure-activity relationships of amide and hydrazide analogues of the cannabinoid CB(1) receptor antagonist N-(piperidinyl)- 5-(4-chlorophenyl)-1-(2,4-dichlorophenyl)-4-methyl-1H-pyrazole-3-carboxamide (SR141716)” (J Med Chem, 2002)

How the values were obtained:
Rattus norvegicus [1] = species on record: Rattus norvegicus; assay: The effective concentration using [35S]GTP-gamma-S binding assay in rat membranes; format: functional
[2] = Selectivity measured as CB2/CB1
Rattus norvegicus [3] = species on record: Rattus norvegicus; assay: Maximum concentration based on [35S]GTP-gamma-S binding assay in rat membranes; format: functional
[4] = target: T1, Cannabinoid receptor (Mus musculus) (UniProt P47746+P47936); assay: Dissociation Constant in Mouse isolated vas deferens at 31.6 nM of compound using cannabinoid receptor agonist WIN-55 212-2
T1 sequence (P47746 whole entry, looked up): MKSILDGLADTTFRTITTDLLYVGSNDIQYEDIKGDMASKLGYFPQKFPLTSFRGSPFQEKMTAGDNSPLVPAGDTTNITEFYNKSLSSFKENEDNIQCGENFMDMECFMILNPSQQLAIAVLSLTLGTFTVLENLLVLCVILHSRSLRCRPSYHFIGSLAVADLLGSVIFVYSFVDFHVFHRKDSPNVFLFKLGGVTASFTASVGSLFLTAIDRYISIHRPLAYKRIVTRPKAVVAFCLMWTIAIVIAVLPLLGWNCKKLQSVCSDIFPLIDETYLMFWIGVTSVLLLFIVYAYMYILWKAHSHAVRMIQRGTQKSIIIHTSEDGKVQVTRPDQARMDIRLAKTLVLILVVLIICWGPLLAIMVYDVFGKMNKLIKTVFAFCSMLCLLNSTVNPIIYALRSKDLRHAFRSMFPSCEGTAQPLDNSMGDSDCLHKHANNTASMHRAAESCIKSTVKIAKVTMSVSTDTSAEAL
T1 sequence (P47936 whole entry, looked up): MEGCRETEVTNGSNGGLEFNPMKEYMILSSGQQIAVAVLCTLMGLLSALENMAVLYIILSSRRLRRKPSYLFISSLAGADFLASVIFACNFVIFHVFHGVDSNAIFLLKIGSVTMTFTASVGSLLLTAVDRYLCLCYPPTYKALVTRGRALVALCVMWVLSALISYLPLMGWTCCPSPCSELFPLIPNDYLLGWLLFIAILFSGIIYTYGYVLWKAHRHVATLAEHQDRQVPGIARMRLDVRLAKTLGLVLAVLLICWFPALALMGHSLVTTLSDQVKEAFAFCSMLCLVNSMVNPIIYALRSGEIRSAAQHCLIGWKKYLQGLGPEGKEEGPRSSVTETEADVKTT

[5] = target: T1, Cannabinoid receptor (Mus musculus); assay: Dissociation Constant in Mouse isolated vas deferens at 316 nM of compound using cannabinoid receptor agonist WIN-55 212-2; format: functional, tissue-based
Outline: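 Vasa deferentia from MF1 mice (26–44 g) were electrically stimulated in an organ bath until twitches were stable. Percent twitch inhibition was measured. KB came from a single concentration ratio via (x−1)=B/KB, with ratios from (2+2) parallel line assays. Results are means with 95% confidence limits.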

[6] = target: T1, Cannabinoid receptor (Mus musculus); assay: Dissociation Constant in Mouse isolated vas deferens at 316 nM of compound using cannabinoid receptor agonist WIN-55 212-2 (95% confidence limits); format: functional, tissue-based
Outline: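 Vasa deferentia from albino MF1 mice (26–44 g) in organ bath, electrically stimulated until twitch amplitude stable. Antagonist (DMSO vehicle) added 30 min before cumulative agonist additions at 5 min intervals, stimulating final 2 min of each. Inhibition relative to pre-agonist twitch; KB from single concentration ratio, (x − 1) = B/KB, via (2 + 2) parallel line assay; 95% confidence limits; n = 5 or 6.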

Cannabinoid receptor 1 [7] = target: T2, Cannabinoid receptor 1 (Rattus norvegicus, UniProt P20272); assay: Binding affinity in a competition assay by displacement of [3H]CP-55940 from Cannabinoid receptor 1 in rat whole brain membrane preparation; format: cell membranes
T2 sequence (P20272 whole entry): as the sequence (P47746 whole entry, looked up) above, with D95E counted along it

Cannabinoid receptor 2 = Cannabinoid receptor 2 (Homo sapiens, UniProt P34972); assay: Binding affinity at cannabinoid receptor 2 in a competition assay with [3H]CP-55940 as radioligand
Cannabinoid receptor 2, sequence (P34972 whole entry): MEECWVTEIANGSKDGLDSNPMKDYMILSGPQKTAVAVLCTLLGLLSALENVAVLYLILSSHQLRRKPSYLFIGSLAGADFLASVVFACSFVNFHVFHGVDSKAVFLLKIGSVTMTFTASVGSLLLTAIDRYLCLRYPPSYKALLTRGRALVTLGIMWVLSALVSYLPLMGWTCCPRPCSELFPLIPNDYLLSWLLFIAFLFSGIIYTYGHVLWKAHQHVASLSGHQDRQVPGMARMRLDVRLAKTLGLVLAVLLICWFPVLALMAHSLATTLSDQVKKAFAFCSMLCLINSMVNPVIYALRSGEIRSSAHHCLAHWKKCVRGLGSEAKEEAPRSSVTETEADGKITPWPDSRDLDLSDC

Cannabinoid receptor 1 [8] = target: T2, Cannabinoid receptor 1; assay: Binding affinity in a competition assay by displacement of [3H]- SR-141716 from Cannabinoid receptor 1 in rat whole brain membrane preparation; format: cell membranes

| EC50 (Rattus norvegicus [1]) | Selectivity [2] | Emax (Rattus norvegicus [3]) | SMILES | also measured |
| --- | --- | --- | --- | --- |
| 1670 µM | 11 | -76.5 | Cc1c(C(=O)NCCO)nn(-c2ccc(Cl)cc2Cl)c1-c1ccc(Cl)cc1 | – |
| 419 µM | 32 | -71.7 | Cc1c(C(=O)NN)nn(-c2ccc(Cl)cc2Cl)c1-c1ccc(Cl)cc1 | – |
| 12000 µM | – | – | CNNC(=O)c1nn(-c2ccc(Cl)cc2Cl)c(-c2ccc(Cl)cc2)c1C | – |
| 26 µM | 93 | -22.1 | Cc1c(C(=O)NC2CCCCC2)nn(-c2ccc(Cl)cc2Cl)c1-c1ccc(Cl)cc1 | – |
| 11.1 µM | 99 | -35.7 | CCCNC(=O)c1nn(-c2ccc(Cl)cc2Cl)c(-c2ccc(Cl)cc2)c1C | – |
| 241 µM | 8 | -83.3 | Cc1c(C(=O)NCCCO)nn(-c2ccc(Cl)cc2Cl)c1-c1ccc(Cl)cc1 | – |
| 304 µM | – | -79.5 | Cc1c(C(=O)NCCCCO)nn(-c2ccc(Cl)cc2Cl)c1-c1ccc(Cl)cc1 | – |
| 29.4 µM | 378 | -13 | CCCCCCNC(=O)c1nn(-c2ccc(Cl)cc2Cl)c(-c2ccc(Cl)cc2)c1C | Kb [4]: 0.0154 µM |
| 16 µM | 59 | -46.4 | Cc1c(C(=O)NC(C)C)nn(-c2ccc(Cl)cc2Cl)c1-c1ccc(Cl)cc1 | – |
| 30.3 µM | 67 | -46.9 | CCNC(=O)c1nn(-c2ccc(Cl)cc2Cl)c(-c2ccc(Cl)cc2)c1C | – |
| 7.54 µM | 61 | -11 | Cc1c(C(=O)NCC(C)C)nn(-c2ccc(Cl)cc2Cl)c1-c1ccc(Cl)cc1 | Kb [5]: 0.0212 µM |
| 8.54 µM | 119 | -38.5 | CCCCNC(=O)c1nn(-c2ccc(Cl)cc2Cl)c(-c2ccc(Cl)cc2)c1C | – |
| 495 µM | – | – | CCNNC(=O)c1nn(-c2ccc(Cl)cc2Cl)c(-c2ccc(Cl)cc2)c1C | – |
| 38.9 µM | 105 | -76.3 | Cc1c(C(=O)NN2CCOCC2)nn(-c2ccc(Cl)cc2Cl)c1-c1ccc(Cl)cc1 | Kb [6]: 0.0125 µM |
| 292 µM | 15 | -83 | Cc1c(C(=O)N[C@H](C)CO)nn(-c2ccc(Cl)cc2Cl)c1-c1ccc(Cl)cc1 | Ki (Cannabinoid receptor 1 [7]): 0.117 µM; Ki (Cannabinoid receptor 2): 1.77 µM; Ki (Cannabinoid receptor 1 [8]): 0.0998 µM |
| 294 µM | 50 | -83.8 | Cc1c(C(=O)N[C@@H](C)CO)nn(-c2ccc(Cl)cc2Cl)c1-c1ccc(Cl)cc1 | Ki (Cannabinoid receptor 1 [7]): 0.117 µM; Ki (Cannabinoid receptor 2): 5.9 µM; Ki (Cannabinoid receptor 1 [8]): 0.123 µM |
| – | 5 | – | Cc1c(C(=O)NO)nn(-c2ccc(Cl)cc2Cl)c1-c1ccc(Cl)cc1 | – |

| SMILES | EC50 (Rattus norvegicus [1]) | Selectivity [2] | Emax (Rattus norvegicus [3]) | also measured |
| --- | --- | --- | --- | --- |
| CCCCCNC(=O)c1nn(-c2ccc(Cl)cc2Cl)c(-c2ccc(Cl)cc2)c1C | 5.27 µM | – | -7.4 | – |
